Common to all, as to format: functional
The test system of experiment [1] is Semliki Forest virus. The experiment in a line: Effect of compound on forest virus infection in mice at the dose of 100 mg/kg; tested over 12 mice. The method, boiled down:
(§1)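 Female Swiss Webster mice, about 20 g, received test compound intraperitoneally in aqueous 2% sodium bicarbonate. The daily dose was split into two halves given 24 h and 18 h before lethal Semliki Forest virus inoculation. Placebo mice got 2% sodium bicarbonate alone (0.1 mL/injection). The read-outs were survivors per group and mean survival time with standard deviation.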

Experiment [2] has as its system Semliki Forest virus. As to the kind of experiment: Effect of compound on forest virus infection in mice at the dose of 200 mg/kg; tested over 12 mice. The gist of the method:
as §1

Experiment [3] deals with Semliki Forest virus. As to the kind of experiment: Effect of compound on forest virus infection in mice, Mean survival time through 21 days at 100 mg/kg dose. The method, boiled down: as §1
Experiment [4] concerns Semliki Forest virus. As to the kind of experiment: Effect of compound on forest virus infection in mice, Mean survival time through 21 days at 200 mg/kg dose. The method, boiled down: as §1
Experiment [5] relates to Semliki Forest virus. The experiment in a line: Effect of compound on forest virus infection in mice at the dose of 100 mg/kg; Tested over 12 mice. The method, boiled down:
as §1

Experiment [6] relates to Mus musculus. As to the kind of experiment: In vivo effect of Guanosines on murine NK cell activity at E:T ratio of 100:1. The gist of the method:
(§2)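 Mice dosed ip with 150 mg/kg in 2% aqueous sodium bicarbonate, split as 75 mg/kg b.i.d. for 1 day; controls got 2% sodium bicarbonate alone; groups of two. Spleens taken after 24 h; splenocytes tested ex vivo against 51Cr-labelled YAC-1 T-cell lymphoma targets in a 4 h 51Cr release assay, in triplicate, at two effector:target ratios.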

For experiment [7], the system named is Semliki Forest virus. The experiment in a line: Effect of compound on forest virus infection in mice at the dose of 200 mg/kg; tested over 11 mice. The gist of the method: as §1
Experiment [8] has as its system Mus musculus. As to the kind of experiment: In vivo effect of Guanosines on murine NK cell activity at E:T ratio of 50:1. The gist of the method:
as §2

Experiment [9] concerns Mus musculus. As to the kind of experiment: In vivo effect of Guanosines on murin NK cell activity at E:T ratio of 100:1. The gist of the method: as §2
The subject of experiment [10] is Semliki Forest virus. As to the kind of experiment: Effect of compound on forest virus infection in mice at the dose of 200 mg/kg; Tested over 12 mice. The gist of the method: as §1

Each structure is given as a SMILES string.

Turning to `Nc1nc2c(c(C(=O)O)nn2C2O[C@H](CO)[C@@H](O)[C@H]2O)c(=O)[nH]1` (stereo partly drawn), the values for the Survivors / total with Semliki Forest virus [1] and in the experiment on Semliki Forest virus [2] were 1 and 3, respectively. The values for the Mean survival time in the experiment on Semliki Forest virus [3] and with Semliki Forest virus [4] were 6 days and 6.3 days, respectively.

Regarding `N=c1[nH]c(=O)c2c(-c3ccccc3)nn(C3O[C@H](CO)[C@@H](O)[C@H]3O)c2[nH]1` (stereo partly drawn), the Survivors / total in the experiment on Semliki Forest virus [1] worked out at 1; in the experiment on Semliki Forest virus [2] it was 0. The Mean survival time stood at 6 days in the experiment with Semliki Forest virus [3] and 7.2 days in the experiment with Semliki Forest virus [4].

With `COc1nn(C2O[C@H](CO)[C@@H](O)[C@H]2O)c2nc(N)[nH]c(=O)c12` (stereo partly drawn), the Survivors / total in the experiment on Semliki Forest virus [5] and in the experiment on Semliki Forest virus [2] was 2 each time. The Mean survival time in the experiment on Semliki Forest virus [3] came out at 7.8 days; with Semliki Forest virus [4], 8.6 days.

On to `Cc1nn(C2O[C@H](CO)[C@@H](O)[C@H]2O)c2nc(N)[nH]c(=O)c12` (stereo partly drawn), for which the Cytotoxicity in the experiment with Mus musculus [6] was 29.7%; in the experiment on Mus musculus [8], 17%. Besides, the Survivors / total in the experiment with Semliki Forest virus [1] was determined as 8; with Semliki Forest virus [7], 6. The Mean survival time with Semliki Forest virus [3] was 8 days; in the experiment on Semliki Forest virus [4], 6.4 days.

Regarding `Nc1nc2c(c(Br)nn2C2O[C@H](CO)[C@@H](O)[C@H]2O)c(=O)[nH]1` (stereo partly drawn), the Survivors / total in the experiment with Semliki Forest virus [5] and with Semliki Forest virus [10] was 11 throughout. Further, the Cytotoxicity in the experiment on Mus musculus [9] is reported as 33.2%; in the experiment with Mus musculus [8], 24.4%. The Mean survival time with Semliki Forest virus [3] and in the experiment with Semliki Forest virus [4] was 9 days each time.

Compound `Nc1nc2c(c(=O)[nH]1)c(=O)[nH]n2C1O[C@H](CO)[C@@H](O)[C@H]1O` (stereo partly drawn) came in with a Survivors / total in the experiment on Semliki Forest virus [2] of 0%. In addition, the Mean survival time in the experiment with Semliki Forest virus [3] was found to be 7 days; in the experiment with Semliki Forest virus [4], 6.9 days.

Consider `Nc1nc2c(c(N)nn2C2O[C@H](CO)[C@@H](O)[C@H]2O)c(=O)[nH]1` (stereo partly drawn), for which the Survivors / total is 1 in the experiment on Semliki Forest virus [5] and 3 with Semliki Forest virus [10]. Moreover, the figures for the Cytotoxicity in the experiment on Mus musculus [6] and in the experiment on Mus musculus [8] were 25% and 16.8%, respectively. The Mean survival time in the experiment with Semliki Forest virus [3] amounted to 6.2 days; with Semliki Forest virus [4], 6.8 days.

As to `Nc1nc2c(cnn2C2O[C@H](CO)[C@@H](O)[C@H]2O)c(=O)[nH]1` (stereo partly drawn), the Survivors / total is 9 in the experiment on Semliki Forest virus [5] and 12 in the experiment with Semliki Forest virus [10]. Moreover, the Cytotoxicity in the experiment with Mus musculus [6] turned out to be 41.1%; in the experiment with Mus musculus [8], 26.9%. Moreover, the Mean survival time in the experiment on Semliki Forest virus [3] was 9 days; in the experiment on Semliki Forest virus [4], above 21 days.

On to `Nc1nc(=O)c2sc(=O)n([C@@H]3O[C@H](CO)[C@@H](O)[C@H]3O)c2[nH]1` [ISATORIBINE], for which the figures for the Survivors / total in the experiment on Semliki Forest virus [5] and in the experiment on Semliki Forest virus [10] were 10 and 12, respectively. Besides, the Mean survival time in the experiment on Semliki Forest virus [3] is 11.5 days; in the experiment with Semliki Forest virus [4] it was above 21 days.
